# Experimental data published in ChEMBL document CHEMBL1143713, “Antimitotic activities of 2-phenylindole-3-carbaldehydes in human breast cancer cells” (Bioorg Med Chem, 2007).
# Calls of active or inactive are those of the source. The calls are words filed in the database; no cut-off is given here.
# Columns and labels:
# [1] = tested on: MDA-MB-231; assay: Antiproliferative activity against human MDA-MB-231 cells after 4 days; format: functional, cell-based; conditions: MDA-MB-231, 96 h
# [2] = tested on: MCF7; assay: Antiproliferative activity against human MCF7 cells after 5 days; format: functional, cell-based; conditions: MCF7, 120 h
# [3] = tested on: MDA-MB-231; assay: Cell cycle arrest in MDA-MB-231 cells by accumulation at G2/M phase after 24 hrs by flow cytometry; format: functional, cell-based; conditions: Homo sapiens
# Procedure, shortened: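 MDA-MB 231 cells at 70–80% confluence exposed 24 h to compounds diluted from DMF stocks (0.1% DMF final), various concentrations, vincristine reference. Cells trypsinized, fixed in 70% ethanol, DNA-extracted, stained with propidium iodide ≥30 min at room temperature. 8000–15,000 events per sample by flow cytometry; sub-G1, G0/G1, S, G2/M fractions. Representative of two experiments.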
# [4] = tested on: U-87MG ATCC; assay: Effect on cell morphology in human U87 cells assessed as disruption of microtubule network and loss of function at 10 nM after 3 hrs; format: functional, cell-based
# Procedure, shortened: (§1)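 U-87 MG glioma cells at 75% confluence treated 3 h at 37 °C; vehicle ethanol. Fixed in 4% paraformaldehyde, permeabilized with 1% Triton X-100. Chromatin stained with SYTOX Green; microtubules with mouse anti-α-tubulin and Cy5 goat anti-mouse antibody (1:200). Imaged by confocal laser scanning microscopy.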
# [5] = Inhibition of temperature-induced tubulin polymerization of calf brain; parameters: species or system Bos taurus
# Procedure, shortened: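 Tubulin from fresh calf brain cortex, purified by temperature-dependent polymerization/depolymerization cycles and checked by PAGE, in PEMG buffer. Supernatant mixed with compound in DMSO at varying concentrations, preincubated 15 min at 37 °C, chilled, then 25 mM GTP solution added. Temperature switched from 2 to 37 °C in cuvettes; turbidity at 350 nm over 20 min. Mean of two controls = 100%; IC50 from three independent experiments.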
# [6] = biological target: Tubulin (Homo sapiens) (UniProt P68371+Q9H4B7+P0DPH7+P68366+Q13509+Q71U36+P04350+Q3ZCM7+P07437+P68363+Q9BQE3+Q6PEY2+Q13885+Q9BVA1+Q9BUF5); assay: Inhibition of tubulin polymerization at 5 uM by microplate assay; format: protein-complex assay
# Procedure, shortened: (§2)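 Commercial microplate tubulin kit in G-PEM buffer with 5% glycerol. Compounds from DMSO stocks, diluted 1:10 in G-PEM, added to wells prewarmed to 37 °C. Cold tubulin added; absorbance at 355 nm read every minute over about 28–30 min at 37 °C after shift from 2 °C. Solvent controls; colchicine and docetaxel as references.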
# [7] = biological target: Tubulin; assay: Inhibition of tubulin polymerization by microplate assay; format: protein-complex assay, Homo sapiens; procedure, shortened: as §2
# [8] = tested on: U-87MG ATCC; assay: Effect on cell morphology in human U87 cells assessed as condensation of microtubule around the nucleus and loss of function at 50 nM after 3 hrs; format: functional, cell-based; procedure, shortened: as §1
IC50 [1],IC50 [2],Compound,other results
72 nM,180 nM,COc1ccc(-c2[nH]c3ccc(CC(C)C)cc3c2C=O)cc1,
6 nM,21 nM,CCCCCc1ccc2[nH]c(-c3ccc(OC)cc3)c(/C=N\C)c2c1,
,,CC[C@]1(O)C[C@H]2CN(CCc3c([nH]c4ccccc34)[C@@](C(=O)OC)(c3cc4c(cc3OC)N(C=O)[C@H]3[C@@](O)(C(=O)OC)[C@H](OC(C)=O)[C@]5(CC)C=CCN6CC[C@]43[C@@H]65)C2)C1,Activity [3]: Active; Activity [4]: Active
497 nM,1660 nM,CCCCc1ccc2[nH]c(-c3ccc(C(F)(F)F)cc3)c(/C=N\O)c2c1,
1030 nM,390 nM,COc1cccc(-c2[nH]c3cc(OC)ccc3c2C=O)c1,
32 nM,140 nM,CCCCc1ccc2[nH]c(-c3ccc(C(F)(F)F)cc3)c(/C=N\C)c2c1,
7.4 nM,6 nM,CCCCCCc1ccc2[nH]c(-c3ccc(OC)cc3)c(C=O)c2c1,Activity [3]: Active
34 nM,220 nM,C/N=C\c1c(-c2ccc(OC)cc2)[nH]c2cc(OC)ccc12,IC50 [5]: 1800 nM
29 nM,97 nM,COc1ccc(-c2[nH]c3ccc(C(C)C)cc3c2C=O)cc1,
280 nM,580 nM,COc1ccc(-c2[nH]c3ccc(C(C)(C)C)cc3c2C=O)cc1,
540 nM,240 nM,COc1ccc(-c2[nH]c3ccc(F)cc3c2C=O)cc1,
40 nM,212 nM,CCCCc1ccc2[nH]c(-c3ccc(OC)cc3)c(/C=N\O)c2c1,Activity [3]: Active
33 nM,66 nM,CCCCc1ccc2[nH]c(-c3ccc(C(F)(F)F)cc3)c(C=O)c2c1,Activity [3]: Active; Activity [6]: inactive
35 nM,160 nM,COc1ccc(-c2[nH]c3cc(OC)ccc3c2C=O)cc1,IC50 [5]: 1500 nM
26 nM,62 nM,COc1ccc(-c2[nH]c3cc(Cl)c(C)cc3c2C=O)cc1,
7.8 nM,37 nM,Cc1ccc(-c2[nH]c3cc(Cl)ccc3c2C=O)cc1,
43 nM,22 nM,CCCCCCc1ccc2[nH]c(-c3ccc(C(F)(F)F)cc3)c(C=O)c2c1,

IC50 [1],IC50 [2],Compound,other results
27 nM,65 nM,COc1ccc(-c2[nH]c3cc(Cl)ccc3c2C=O)cc1,
300 nM,200 nM,CCCCc1ccc(-c2[nH]c3ccc(CC)cc3c2C=O)cc1,
270 nM,20 nM,COc1ccc2c(C=O)c(-c3ccc(OC)c(OC)c3)[nH]c2c1,
31 nM,100 nM,COc1ccc2c(C=O)c(-c3ccc(C)cc3)[nH]c2c1,
86 nM,140 nM,COc1ccc(-c2[nH]c3ccc(C)cc3c2C=O)cc1,Activity [3]: Active
,,COc1ccc(-c2[nH]c3ccc(OC)cc3c2C=O)cc1,IC50 [5]: 4000 nM
6 nM,27 nM,CCCCc1ccc2[nH]c(-c3ccc(OC)cc3)c(/C=N\C)c2c1,Activity [3]: Active; IC50 [7]: 1200 nM
27 nM,58 nM,CCCCc1ccc2[nH]c(-c3ccc(CC)cc3)c(C=O)c2c1,Activity [3]: Active
350 nM,200 nM,CCCCc1ccc2[nH]c(-c3ccc(F)cc3)c(C=O)c2c1,
800 nM,1650 nM,COc1ccc2c(C=O)c(-c3ccc(OC)c(O)c3)[nH]c2c1,
34 nM,54 nM,CCCCc1ccc2[nH]c(-c3ccc(C)cc3)c(C=O)c2c1,Activity [3]: Active
48 nM,165 nM,Cc1ccc(-c2[nH]c3ccc(C)cc3c2C=O)cc1,
5.5 nM,20 nM,CCCCCc1ccc2[nH]c(-c3ccc(OC)cc3)c(C=O)c2c1,
6.7 nM,22 nM,CCCCc1ccc2[nH]c(-c3ccc(OC)cc3)c(C=O)c2c1,Activity [3]: Active; inhibition [6]: 23%; Activity [8]: Active
20 nM,54 nM,CCCc1ccc2[nH]c(-c3ccc(OC)cc3)c(C=O)c2c1,
42 nM,67 nM,CCCCCc1ccc2[nH]c(-c3ccc(C(F)(F)F)cc3)c(C=O)c2c1,
59 nM,,COc1ccc(-c2[nH]c3cc(F)ccc3c2C=O)cc1,IC50 [5]: 1800 nM
